# Pf Dd2 growth – blocks growth of Plasmodium falciparum Dd2 parasites | P. falciparum Dd2 growth, SYBR Green, 72 h; active compounds read low | 94,000 tested, 2.3% active | AID 1159554 | activity change, % at 10 µM; in the data active means activity change below about -80%; inconclusive means no clear call, values can overlap the other calls
# T cruzi growth-1 – T. cruzi proliferation inhibition; T. cruzi beta-gal in NIH3T3, GalScreen luminescence, 90 h; inhibition, % at 8.34 µM; 77,000 tested, 5.9% active; AID 624255;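 active means mean inhibition above about 93%, with at least 55% of replicates each passing it, limit read from the data, passing the limit was not always enough; inconclusive means only one of those two conditions holds; inactive means neither condition holds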
# IDH1 R132H inh – IDH1 R132H (human) inhibition; AID 624101; 70,000 tested, 0.18% active; O75874; IDH1 R132H reductase, diaphorase/resazurin fluorescence, 60 min; inhibition, % at 10 µM; in the data active means inhibition above about 34%; inconclusive means no clear call, values can overlap the other calls; inactive means below about 11%;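 further: 0% = DMSO and 100% = no enzyme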
# GASC1 inh – KDM4C (human) demethylase inhibition; Q9H3R0; GST-KDM4C 2-372, H3K9me3 peptide, LANCE TR-FRET; 96,000 tested, 0.15% active; inhibition, % at 12.5 µM;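 active means mean replicate inhibition above about 25%, with at least 55% of replicates also reaching it, limit read from the data, passing the limit was not always enough; inconclusive means only one of those two conditions met; inactive means neither condition met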
# Target sequence (Q9H3R0 2-372 limits assumed): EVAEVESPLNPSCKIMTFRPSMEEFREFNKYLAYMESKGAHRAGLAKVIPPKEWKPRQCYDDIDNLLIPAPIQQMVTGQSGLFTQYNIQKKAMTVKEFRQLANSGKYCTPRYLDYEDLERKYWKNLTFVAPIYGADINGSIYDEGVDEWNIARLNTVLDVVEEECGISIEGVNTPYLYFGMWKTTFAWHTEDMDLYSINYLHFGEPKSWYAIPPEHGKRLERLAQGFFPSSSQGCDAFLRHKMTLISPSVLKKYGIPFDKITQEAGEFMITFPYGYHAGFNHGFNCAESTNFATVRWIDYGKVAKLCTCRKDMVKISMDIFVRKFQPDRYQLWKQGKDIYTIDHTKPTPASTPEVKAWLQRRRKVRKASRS
#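 System: N-terminal GST-fused human GASC-1 (KDM4C) fragment, residues 2-372 / Amount: 10 nM GST-KDM4C in enzyme reaction / Also added: H3K9me3 peptide with Fe(II)/2OG / Times: 30 min demethylation and 1 h detection at room temperature / Signal: LANCE TR-FRET / Read-out basis: Fall in 671/618 emission ratio as inhibition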
# T cruzi growth-2 – Trypanosoma cruzi proliferation inhibition | T. cruzi beta-gal in NIH3T3, GalScreen luminescence, 90 h | shares compounds with T cruzi growth-1 | 5,600 tested, 72% active | inhibition, % at 8.35 µM | AID 651739;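 active means mean replicate inhibition above about 95% and at least 55% of replicates individually reaching it, limit read from the data; inconclusive means only one of the two criteria is met; inactive means neither criterion is met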
# T cruzi growth-3 – inhibitors of T. cruzi proliferation. shares compounds with T cruzi growth-1. T. cruzi beta-gal in NIH3T3, GalScreen luminescence, 90 h. inhibition, % at 2.09 µM. 5,600 tested, 21% active;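 active means mean inhibition above about 95%, with at least 55% of replicates also reaching it, limit read from the data; inconclusive means meets just one of the two conditions; inactive means meets neither condition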;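 further: plate controls were neutral control median for no effect and positive control median for full effect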
# NIH3T3 tox – cytotoxicity in mouse NIH/3T3 fibroblasts; cytotoxicity (signal decrease), % at 8.35 µM; AID 651742; 5,600 tested, 14% active; NIH/3T3 viability, CellTiter-Glo ATP luminescence, 90 h; shares compounds with T cruzi growth-1;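 active means mean signal decrease across replicates above about 35% based on untreated-well scatter, with enough replicates individually passing, limit read from the data; inconclusive means no rule stated though some were filed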;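 further: 0% = median of neutral control wells and 100% = median of positive control wells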
# 3T3 cytotox 2 – NIH/3T3 (mouse) viability loss; shares compounds with T cruzi growth-1; NIH/3T3 viability, CellTiter-Glo ATP luminescence, 90 h; inhibition, % at 24.9 µM; 5,600 tested, 56% active;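 active means mean loss of cell viability signal at or above a set limit, and enough replicates individually reaching it; inconclusive means meets only the mean limit or only the replicate share; inactive means meets neither condition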;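 further: 0% = median of neutral control wells and 100% = median of positive control wells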
# The depositor's hits bear a star; ? = inconclusive; nt = not tested or not shown; ! = not active in a repeat. Sampled rows, rich in hits. Any-hit rate of the full collection: about 5.9%.
SMILES,Pf Dd2 growth,T cruzi growth-1,IDH1 R132H inh,GASC1 inh,T cruzi growth-2,T cruzi growth-3,NIH3T3 tox,3T3 cytotox 2
COc1cccc(-c2nn(C)c3sc(C(=O)N4CCCCCC4)cc23)c1,nt,nt,-1,nt,nt,nt,nt,nt
C[C@@H]1CN([C@H](C)CO)C(=O)c2cc(C#Cc3ccccc3F)cnc2O[C@@H]1CN(C)S(=O)(=O)c1ccccc1F,-40,106*!,0,-2,107*,69,55*,54*
C[C@@H]1CN([C@@H](C)CO)C(=O)c2cc(C#CCN(C)C)cnc2O[C@H]1CN(C)Cc1ccc(-c2ccccc2)cc1,-61,102*,-10,3,109*,116*!,40*,104*
C[C@@H]1CN([C@@H](C)CO)C(=O)c2cccc(NC(=O)c3cnccn3)c2O[C@@H]1CN(C)Cc1ccc(C(=O)Nc2ccccc2N)cc1,-92*,106*,nt,-1,93,84,47*,91*
Cn1c(Cc2cccc3ccccc23)nnc1SCC(=O)c1ccc(Cl)cc1,nt,nt,1,nt,nt,nt,nt,nt
CC(=O)c1ccc(NC(=O)CSc2nc3cc(C)c(C)cc3[nH]2)cc1,nt,nt,0,nt,nt,nt,nt,nt
O=C(O)C[C@@H]1C[C@@H]2c3cc(NC(=O)CC4CC4)ccc3O[C@@H]2[C@H](CO)O1,1,-18,-1,1,nt,nt,nt,nt
N#C[C@@H]1N[C@H](CO)[C@H]1c1ccc(-c2ccccc2F)cc1,35,102*,nt,1,53,33,-3,17
CN1CCN(NC(=O)CN2C(=O)S/C(=C/c3ccc(Cl)cc3)C2=O)CC1,nt,nt,0,nt,nt,nt,nt,nt
CC(C)CC#Cc1ccc2c(c1)O[C@@H](CN(C)Cc1ccccc1)[C@H](C)CN([C@H](C)CO)S2(=O)=O,16,9,0,2,nt,nt,nt,nt
O=C(CSc1nnnn1-c1ccccc1)Nc1cccc(Br)c1,nt,nt,0,nt,nt,nt,nt,nt
O=C(CC1NCCNC1=O)Nc1ccc(F)cc1 (stereo unspecified),nt,nt,0,nt,nt,nt,nt,nt
CC(C)CC#Cc1ccc2c(c1)O[C@@H](CN(C)Cc1ccccc1F)[C@@H](C)CN([C@@H](C)CO)S2(=O)=O,-33,127*,0,-2,92,112*,-1,105*
C[C@H]1CCCCO[C@H](CN(C)S(=O)(=O)c2ccccc2)[C@@H](C)CN([C@@H](C)CO)C(=O)c2cc(NS(=O)(=O)c3ccc(Cl)cc3)ccc2O1,-52,114*,nt,-4,103*,94,-12,-7
COc1ccc(C#Cc2ccc3c(c2)[C@@H]2[C@@H](CCN2C(=O)C2CC2)[C@@H](CO)N3)cc1,-48,109*,nt,-2,110*,34,20,46*
CC(C)CC#Cc1cnc2c(c1)C(=O)N([C@@H](C)CO)C[C@@H](C)[C@H](CN(C)Cc1ccccc1F)O2,-31,119*,-3,2,108*,75,6,103*
COc1ccc(CN(C)C[C@@H]2OCCCC[C@H](C)Oc3ccc(NC(=O)Nc4ccc(OC)cc4)cc3C(=O)N([C@H](C)CO)C[C@@H]2C)cc1,-65,99*,-1,nt,104*,105*,17,104*
CN(C)CC(=O)N1CCCCN2[C@H](C1)[C@H](c1ccc(/C=C/c3ccccc3)cc1)[C@@H]2CO,-5,75,nt,-1,nt,nt,nt,nt
COc1ccc(C#Cc2cnc3c(c2)C(=O)N([C@H](C)CO)C[C@@H](C)[C@@H](CN(C)C(=O)c2ccccc2F)O3)cc1,-72,68,-2,19,nt,nt,nt,nt
Cc1ccc(N(C(C)C(=O)Nc2ccc(Oc3ccccc3)cc2)S(C)(=O)=O)cc1C (stereo unspecified),nt,nt,1,nt,nt,nt,nt,nt
CCCN(C)C[C@@H]1OCCCC[C@@H](C)Oc2ccc(NC(=O)Nc3ccc(C(F)(F)F)cc3)cc2C(=O)N([C@H](C)CO)C[C@@H]1C,-74,100*,nt,-2,107*,86,26,39*

# Screens from PubChem.
